Activity calls are given as the source filed them. The rule behind the calls is not given here.
How the values were obtained:
U-87 MG [1] = test: Antiproliferative activity against human U-87 MG cells incubated for 72 to 120 hrs by MTT assay; format: functional, cell-based; details: U-87MG ATCC, time 72-120 hrs
In short: (§1)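 HT-29, U-87MG or MKN-45 in RPMI with 10% FBS and L-glutamine. Seeded in sextuplicate at 1.5×10^3 cells/well; compounds at 10–100 μM added after 24 h and left 72, 96 or 120 h; 0.5% DMSO control. MTT absorbance read; viability as treated/control ×100. Mean ± SD of two independent experiments in triplicate.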

[2] = Antiproliferative activity against human IMS-M2 cells at 100 uM incubated for 48 hrs by WST-1 assay; format: functional, cell-based
In short: (§2)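 Leukemia/lymphoma lines plated in triplicate at 5×10^3 cells/well. Exposed to increasing compound concentrations (maximum 100 μM) for 48 h at 37 °C, 5% CO2. WST-1 reagent then added for 1 h. IC50 obtained by nonlinear regression of dose–response curves.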

U-87 MG [3] = test: Synergistic cytotoxicity against human U-87MG cells assessed as combinantion index at ED90 after 24 hrs in presence of doxorubicin by MTT assay; format: functional, U-87MG ATCC
In short: (§3)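 Doxorubicin combined with inhibitor at a fixed 1:20 concentration ratio, 24 h exposure, U-87MG viability read by MTT. Combination index calculated with the CI equation and plotted against fractional growth inhibition. CI <0.9 is scored as synergism, 0.9–1.1 as additivity, >1.1 as antagonism. Mean of two independent experiments in triplicate.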

HL-60 = test: Antiproliferative activity against human HL-60 cells at 100 uM incubated for 48 hrs by WST-1 assay; format: functional, cell-based; in short: as §2
OCI-AML2 = test: Antiproliferative activity against human OCI-AML2 cells at 100 uM incubated for 48 hrs by WST-1 assay; format: functional, cell-based; in short: as §2
NB-4 = test: Antiproliferative activity against human NB-4 cells at 100 uM incubated for 48 hrs by WST-1 assay; format: functional, cell-based; in short: as §2
U-87 MG [4] = test: Antagonist cytotoxicity against human U-87MG cells assessed as reduction in cell viability at 20 uM after 24 hrs in presence of doxorubicin by MTT assay; format: functional, cell-based; details: U-87MG ATCC
In short: (§4)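 U-87MG in RPMI with 10% FBS. Treated 24 h with doxorubicin alone, test compound alone, or both at a fixed doxorubicin:compound ratio of 1:20. Viability read by MTT absorbance and expressed as treated/control ×100. Mean ± SD of two independent experiments, each in triplicate.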

KARPAS-299 = test: Antiproliferative activity against human KARPAS-299 cells at 100 uM incubated for 48 hrs by WST-1 assay; format: functional, cell-based; in short: as §2
OCI-AML-3 = test: Antiproliferative activity against human OCI-AML-3 cells at 100 uM incubated for 48 hrs by WST-1 assay; format: functional, cell-based; in short: as §2
MV4-11 = test: Antiproliferative activity against human MV4-11 cells at 100 uM incubated for 48 hrs by WST-1 assay; format: functional, cell-based; in short: as §2
MKN-45 = test: Antiproliferative activity against human MKN-45 cells at 10 to 100 uM incubated for 72 to 120 hrs by MTT assay; format: functional, cell-based; details: dose 10-100 µM, time 72-120 hrs; in short: as §1
U-87 MG [5] = test: Synergistic cytotoxicity against human U-87MG cells assessed as combinantion index at ED75 after 24 hrs in presence of doxorubicin by MTT assay; format: functional, U-87MG ATCC; in short: as §3
U-87 MG [6] = test: Synergistic cytotoxicity against human U-87MG cells assessed as combinantion index at ED50 after 24 hrs in presence of doxorubicin by MTT assay; format: functional, U-87MG ATCC; in short: as §3
Kasumi 1 = test: Antiproliferative activity against human Kasumi 1 cells at 100 uM incubated for 48 hrs by WST-1 assay; format: functional, cell-based; in short: as §2
U-87 MG [7] = test: Induction of DNA damage in human U-87MG cells assessed as increase in gamma H2AX phosphorylation at ser139 at 20 uM by Western blot analysis; format: functional, cell-based; details: U-87MG ATCC
U-87 MG [8] = test: Induction of cell cycle arrest in human U-87MG cells assessed as accumulation of cells at G2/M phase at 10 uM after 24 hrs by propidium iodide staining based flow cytometry analysis; format: functional; details: U-87MG ATCC
In short: (§5)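 U-87MG treated 24 h with 10 μM compound, alone or with 0.5 μM doxorubicin. Cell-cycle phases and Sub-G1 fraction scored; three independent experiments.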

HT-29 = test: Antiproliferative activity against human HT-29 cells at 10 to 100 uM incubated for 72 to 120 hrs by MTT assay; format: functional, cell-based; details: dose 10-100 µM, time 72-120 hrs; in short: as §1
U-937 = test: Antiproliferative activity against human U-937 cells at 100 uM incubated for 48 hrs by WST-1 assay; format: functional, cell-based; in short: as §2
U-87 MG [9] = test: Induction of apoptosis in human U87-MG cells assessed as increase in apoptotic cells at 10 uM after 24 hrs in presence of 0.5 uM doxorubicin by propidium iodide staining based flow cytometry analysis; format: functional, U-87MG ATCC; in short: as §5
U-87 MG [10] = test: Inhibition of KDM6 in human U-87MG cells assessed as increase in H3K27me3 level after 48 hrs by immunofluorescence analysis; format: cell-based
In short: (§6)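 U-87MG on coverslips, treated 24 h after plating with 50 μM compound for 48 h. Reference inhibitors: CPI-455 25 μM (KDM5), IOX-1 100 μM (KDM4), GSK-J4 10 μM (KDM6). PFA-fixed cells immunostained for H3K4me3, H3K9me3 or H3K27me3 with DAPI counterstain. Per-cell nuclear intensity quantified, ≥50 cells per condition; Mann–Whitney test vs DMSO.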

U-87 MG [11] = test: Synergistic cytotoxicity against human U-87MG cells assessed as reduction in cell viability at 20 uM after 24 hrs in presence of doxorubicin by MTT assay; format: functional, U-87MG ATCC; in short: as §4
U-87 MG [12] = test: Cytotoxicity against human U-87MG cells assessed as reduction in cell viability after 24 hrs in presence of doxorubicin by MTT assay; format: functional, cell-based; details: U-87MG ATCC; in short: as §4
U-87 MG [13] = test: Induction of apoptosis in human U87-MG cells assessed as increase in sub-G1 cells at 10 uM after 24 hrs by propidium iodide staining based flow cytometry analysis; format: functional, cell-based; details: U-87MG ATCC; in short: as §5
HeLa [14] = test: Binding affinity to MINA53 in HeLa cells assessed as substrate trapping using RPL27A as substrate at 100 uM after 18 hrs by immunoprecipitation analysis; format: cell-based; details: Homo sapiens
U-87 MG [15] = test: Inhibition of KDM4 in human U-87MG cells assessed as increase in H3K9me3 level after 48 hrs by immunofluorescence analysis; format: cell-based; in short: as §6
U-87 MG [16] = test: Binding affinity to MINA53 in U-87MG cells assessed as substrate trapping using RPL27A as substrate at 100 uM after 18 hrs by immunoprecipitation analysis; format: cell-based; details: Homo sapiens
HEK-293T = test: Antiproliferative activity against human HEK293T cells at 10 to 100 uM incubated for 72 to 120 hrs by MTT assay; format: functional, cell-based; details: dose 10-100 µM, time 72-120 hrs
In short: (§7)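 HEK293T or HeLa grown in DMEM with 10% FBS, mycoplasma-tested and STR-authenticated. Compounds added 24 h after seeding at 10–100 μM for 72–120 h; 0.5% DMSO as control. Viability by MTT colorimetric assay, expressed as treated/control ×100.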

HeLa [17] = test: Antiproliferative activity against human HeLa cells at 10 to 100 uM incubated for 72 to 120 hrs by MTT assay; format: functional, cell-based; details: dose 10-100 µM, time 72-120 hrs; in short: as §7
U-87 MG [18] = test: Inhibition of KDM5 in human U-87MG cells assessed as increase in H3K4me3 level after 48 hrs by immunofluorescence analysis; format: cell-based; in short: as §6
HEK293T [19] = test: Binding affinity to MINA53 in HEK293T cells assessed as substrate trapping using RPL27A as substrate at 100 uM after 18 hrs by immunoprecipitation analysis; format: cell-based; details: Homo sapiens
In short: (§8)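 HEK293T transiently expressing HA-MINA53, HA-NO66 or empty vector. Treated with 100 μM compound or 0.5% DMSO for 18 h. Cells lysed 1 h at 4 °C in JIES buffer; anti-HA agarose IP overnight, washed, eluted with HA peptide. Blots probed for RPL27A (MINA53) or RPL8 (NO66).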

HEK293T [20] = test: Binding affinity to NO66 in HEK293T cells assessed as substrate trapping using RPL8 as substrate at 100 uM after 18 hrs by immunoprecipitation analysis; format: cell-based; details: Homo sapiens; in short: as §8
U-87 MG [21] = test: Cytotoxicity against human U-87MG cells assessed as doxorubicin sensitization after 24 hrs in presence of doxorubicin by MTT assay; format: functional, cell-based; details: U-87MG ATCC; in short: as §4
Homo sapiens [22] = species: Homo sapiens; test: Inhibition of recombinant human MINA53 expressed in Escherichia coli BL21 (DE3) using RPL27A G31RGNAGGLHHHRINFDKYHP49 as substrate at 100 uM preincubated for 15 mins followed by substrate addition and measured after 30 to 60 mins by RapidFire Mass spectrometry assay; details: time 45-75 min
Homo sapiens [23] = species: Homo sapiens; test: Inhibition of recombinant human NO66 expressed in Escherichia coli BL21 (DE3) using RPL8 N205PVEHPFGGGNHQHIGKPST224 as substrate at 100 uM preincubated for 15 mins followed by substrate addition and measured after 30 to 60 mins by RapidFire Mass spectrometry assay; details: time 45-75 min
In short: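 NO66 (E. coli BL21(DE3)-R3-pRARE2, TEV-cleaved) at 375 nM in 50 mM MES pH 7.0, 150 mM NaCl. Preincubated 15 min with compound. […] Formic-acid quench, RapidFire SPE-MS % hydroxylation.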

Row | Compound | Activity (U-87 MG [1]) | IC50 [2] | CI (U-87 MG [3]) | IC50 (OCI-AML2) | IC50 (KARPAS-299) | IC50 (OCI-AML-3) | IC50 (MV4-11) | Activity (MKN-45) | CI (U-87 MG [5]) | CI (U-87 MG [6]) | IC50 (Kasumi 1) | Activity (U-87 MG [8]) | Activity (HT-29) | IC50 (U-937) | Activity (U-87 MG [9]) | inhibition (U-87 MG [10]) | Activity (U-87 MG [11]) | Activity (U-87 MG [12]) | Activity (U-87 MG [13]) | Activity (HeLa [14]) | further results
1 | O=C(O)c1c[nH]c(=S)[nH]c1=O | inactive | Not Active | 1 | Not Active | Not Active | Not Active | Not Active | inactive | 1 | 1 | Not Active | inactive | inactive | Not Active |  |  |  |  |  |  | IC50 (HL-60): Not Active; IC50 (NB-4): Not Active; Activity (U-87 MG [4]): Active; Activity (U-87 MG [7]): inactive
2 | O=C(O)c1cnc(SCCCc2ccccc2)[nH]c1=O | Active | Not Active | 0.18 | Not Active | Not Active | Not Active | Not Active | Active | 0.13 | 0.21 | Not Active | Active | inactive | Not Active | 60% | inactive | 75% | Dose-Dependent Effect | Active | Active | inhibition (U-87 MG [15]): inactive; Activity (U-87 MG [16]): Active; Activity (HEK-293T): Active; Activity (HeLa [17]): Active; inhibition (U-87 MG [18]): inactive; Activity (U-87 MG [7]; TDE = time-dependent effect): Tde; Activity (HEK293T [19]): Active; Activity (HEK293T [20]): inactive; Activity (U-87 MG [21]): Dose-Dependent Effect
3 | COC(=O)c1cnc(SCCCc2ccccc2)[nH]c1=O | Active |  |  |  |  |  |  | Active |  |  |  |  | Active |  |  |  |  |  |  |  | 
4 | O=C(O)CCNc1cc(N2CCc3ccccc3CC2)nc(-c2ccccn2)n1 |  |  |  |  |  |  |  |  |  |  |  |  |  |  |  |  |  |  |  |  | inhibition (Homo sapiens [22]): inactive; inhibition (Homo sapiens [23]): inactive
5 | O=C(O)c1cnc(SCCc2ccccc2)[nH]c1=O | Active | Not Active | 22.1 | Not Active | Not Active | Not Active | Not Active | Active | 0.63 | 0.32 | Not Active | Active | inactive | Not Active | 60% | inactive | 75% | Dose-Dependent Effect | Active | Active | inhibition (U-87 MG [15]): inactive; Activity (U-87 MG [16]): Active; Activity (HEK-293T): Active; Activity (HeLa [17]): Active; inhibition (U-87 MG [18]): inactive; Activity (U-87 MG [7]; TDE = time-dependent effect): Tde; Activity (HEK293T [19]): Active; Activity (HEK293T [20]): inactive; Activity (U-87 MG [21]): Dose-Dependent Effect

Source: ChEMBL document CHEMBL5030566, “First-in-Class Inhibitors of the Ribosomal Oxygenase MINA53” (J Med Chem, 2021)
